This is a sample that favours compounds with a hit; in the whole collection about 1.2% have one here.
A3G deaminase = APOBEC3G (human) deaminase inhibition; recombinant A3G, ssDNA deamination FAM/TAMRA fluorescence; inhibition, % at 20 µM; actives 0.28% (n = 330,000); AID 493012;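 active = inhibition of at least 40% at 20 µM, with no more than 30% in the related APOBEC3A deaminase screen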
Target sequence (Q9HC16 whole entry, looked up): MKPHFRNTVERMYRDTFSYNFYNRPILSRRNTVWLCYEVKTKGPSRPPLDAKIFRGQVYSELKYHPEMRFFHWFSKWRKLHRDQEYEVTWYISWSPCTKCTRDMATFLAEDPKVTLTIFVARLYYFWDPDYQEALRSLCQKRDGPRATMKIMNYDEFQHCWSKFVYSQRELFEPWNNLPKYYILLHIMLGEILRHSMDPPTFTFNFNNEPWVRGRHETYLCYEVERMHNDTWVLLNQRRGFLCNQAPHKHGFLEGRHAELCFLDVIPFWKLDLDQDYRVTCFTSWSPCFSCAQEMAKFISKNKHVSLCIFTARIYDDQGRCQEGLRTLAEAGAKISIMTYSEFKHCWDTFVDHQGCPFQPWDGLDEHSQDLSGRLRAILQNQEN
APOBEC3A inh = blocks human APOBEC3A ssDNA deamination; P31941; recombinant A3A, FAM/TAMRA ssDNA deamination fluorescence; inhibition, % at 20 µM; actives 0.41% (n = 330,000); AID 493011;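 active = at least 40% inhibition at 20 µM here, with at most 30% in a related deaminase screen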
Target sequence (P31941 whole entry, looked up): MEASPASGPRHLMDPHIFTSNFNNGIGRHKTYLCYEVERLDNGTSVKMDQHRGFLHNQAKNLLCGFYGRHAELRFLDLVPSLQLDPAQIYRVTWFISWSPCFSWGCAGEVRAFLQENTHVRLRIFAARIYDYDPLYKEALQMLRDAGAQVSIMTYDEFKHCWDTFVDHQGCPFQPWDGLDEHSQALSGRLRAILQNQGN
ABHD5-PLIN5 inh = blocks binding of human ABHD5 to perilipin-5; Split G. princeps luciferase complementation, luminescence, 4 h; inhibition, % at 4 µM; actives 0.78% (n = 360,000);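 active = inhibition above the mean inhibition across every tested compound plus 3 SD, cut at about 22% in these data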
FN deposition inh = fibronectin deposition inhibition. AH1F fibroblasts, Alexa488-fibronectin deposition fluorescence, overnight. inhibition, % at 12.6 µM. actives 0.086% (n = 350,000). AID 743247;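 active = mean inhibition across replicates of 30% or more, regardless of how many single replicates reach that level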
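Material – AH1F fibroblast monolayer, labelled fibronectin deposition · Reagent – labelled fibronectin 24 nM · Timing – 1 h adhesion, overnight exposure · Measured by – fluorescence at 485 nm excitation, 525 nm emission · Read-out – inhibition of fibronectin deposition signal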
ABHD5 PLIN5 conf = confirmation of human ABHD5-PLIN5 interaction inhibitors | shares compounds with ABHD5-PLIN5 inh | biochemical ABHD5-PLIN5 interaction, luminescence | inhibition, % at 4 µM | actives 67% (n = 2,200); in the data active = inhibition above about 23%
HNF4 split-luc = active in HNF4 split-luciferase counter-screen for ABHD5-PLIN5 inhibitors. shares compounds with ABHD5-PLIN5 inh. actives 77% (n = 2,200). AID 651674. inhibition, % at 4 µM. HNF4 dimerization, luminescence, biochemical;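 active = mean inhibition across replicate wells exceeding the computed hit threshold, cut at about 13% in these data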;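 also: light from luciferase halves that rejoin when HNF4 fusion proteins dimerize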
Large screens that a line does not name were inactive (follow-up assays come after a bar, where shown); ! = not confirmed by another sample.

CC(C)CCNC(=O)c1cc(-c2ccco2)nc2ccccc12	none
C[C@H](NC(=O)c1cc2c(cn1)[nH]c1ccccc12)C(=O)O	none
Nc1nnnn1/N=C/C(Br)=C/c1ccccc1	ABHD5-PLIN5 inh 28 | ABHD5 PLIN5 conf 54 | HNF4 split-luc 51
N#C/C(=C\c1ccccc1)C(=O)N1CCN(c2ccccc2F)CC1	ABHD5-PLIN5 inh 38 | ABHD5 PLIN5 conf 52 | HNF4 split-luc 38
N#C[C@@H]1[C@H](c2ccc(C3=CCCC3)cc2)[C@@H](CO)N1C(=O)NC1CCCCC1	none (no result: A3G deaminase, APOBEC3A inh, ABHD5-PLIN5 inh)
CN(C)CCCNC(=O)C[C@H]1C[C@H](C(=O)N2CCOCC2)[C@@]2(CCC3CCCC3)c3[nH]c4cc(-c5ccco5)ccc4c3CCN2C1=O	ABHD5-PLIN5 inh 25 | ABHD5 PLIN5 conf inactive | HNF4 split-luc inactive
O=C(C[C@H]1CC[C@H]2[C@@H](COC[C@H](O)CN2C(=O)Nc2ccc(F)cc2)O1)NCCCN1CCOCC1	none (no result: A3G deaminase, APOBEC3A inh, ABHD5-PLIN5 inh)
CCC(=O)Nc1ccc2c(c1)OC[C@@H](C)N(CC1CCOCC1)C[C@@H](C)[C@H](OC)CN(C)C2=O	none (no result: A3G deaminase, APOBEC3A inh, ABHD5-PLIN5 inh)
CCC(=O)N1N=C(c2ccc(C)cc2)CC1c1ccco1 (configuration not stated)	none
CO[C@@H]1CN(C)C(=O)c2cc(NC(=O)NC(C)C)ccc2OC[C@H](C)N(Cc2ccccn2)C[C@@H]1C	none (no result: A3G deaminase, APOBEC3A inh, ABHD5-PLIN5 inh)
CC1=C(CO)C(=O)OC([C@@H](C)C2CC[C@H]3C4C[C@H]5O[C@]56[C@@H](O)C=CC(=O)[C@]6(C)C4CC[C@]23C)C1 (some centres not stated)	ABHD5-PLIN5 inh 65 (no result: A3G deaminase, APOBEC3A inh, FN deposition inh) | ABHD5 PLIN5 conf 77 | HNF4 split-luc 77
O=C(C[C@@H]1C[C@@H]2c3cc(NC(=O)Nc4ccccc4)ccc3O[C@@H]2[C@H](CO)O1)NCc1ccncc1	none (no result: A3G deaminase, APOBEC3A inh, ABHD5-PLIN5 inh)
CCOc1ccc(NCc2nc3ccccc3n2CCOc2ccccc2)cc1	ABHD5-PLIN5 inh 25 (no result: A3G deaminase, APOBEC3A inh) | ABHD5 PLIN5 conf inactive | HNF4 split-luc inactive
COc1ccc(-n2c(N)c(C(=O)NCc3ccco3)c3nc4ccccc4nc32)c(OC)c1	ABHD5-PLIN5 inh 29 (no result: FN deposition inh) | ABHD5 PLIN5 conf 51 | HNF4 split-luc 67
CCc1cc2c(=O)n(Cc3ccco3)c(SCc3c(C)noc3C)nc2s1	ABHD5-PLIN5 inh 26 | ABHD5 PLIN5 conf 30 | HNF4 split-luc 51
COc1ccc(NC(=O)N(C)C[C@H]2Oc3c(NC(=O)CCCCCC(=O)Nc4ccccc4N)cccc3C(=O)N([C@@H](C)CO)C[C@H]2C)cc1	none (no result: A3G deaminase, APOBEC3A inh, ABHD5-PLIN5 inh)
CC(C)C(NC(=O)c1ccc2c(c1)OCO2)C(=O)N/N=C/c1cccs1 (configuration not stated)	none
COC(=O)c1ccc2c(c1)c(-c1ccccc1)c(-c1ccccc1)n2C	none (no result: FN deposition inh)
CCNC(=O)C[C@@H]1CC[C@H]2[C@@H](COC[C@H](O)CN2C(=O)c2cc(Cl)cc(Cl)c2)O1	none (no result: A3G deaminase, APOBEC3A inh, ABHD5-PLIN5 inh)
N#C/C(=C\c1ccc(F)cc1)c1nc(-c2ccco2)cs1	none
Cc1ccc(S(=O)(=O)c2ncccc2[N+](=O)[O-])cc1	ABHD5-PLIN5 inh 43 | ABHD5 PLIN5 conf 55 | HNF4 split-luc 70
COc1ccc(/C=C/c2cc(-c3ccc(C)cc3)o[n+]2C)cc1	ABHD5-PLIN5 inh 28 | ABHD5 PLIN5 conf 44 | HNF4 split-luc 31
CC/C(=C(\c1ccccc1)c1ccc(OCCN(C)C)cc1)c1ccccc1	ABHD5-PLIN5 inh 38! | ABHD5 PLIN5 conf 72 | HNF4 split-luc 26
CCN(CC)C(=O)[C@H]1C[C@H](CC(=O)NCCc2ccccn2)C(=O)N2CCc3c([nH]c4cc(-c5ccco5)ccc34)[C@]12C	ABHD5-PLIN5 inh 24 | ABHD5 PLIN5 conf inactive | HNF4 split-luc inactive
COc1ccc(CNC(=O)C[C@H]2C[C@H](C(=O)N3CCOCC3)[C@@]3(CCC4CCCC4)c4[nH]c5cc(-c6ccco6)ccc5c4CCN3C2=O)cc1OC	ABHD5-PLIN5 inh 29 | ABHD5 PLIN5 conf inactive | HNF4 split-luc 13
O=C(CSc1nnc(CNc2ccc(F)cc2)n1Cc1ccco1)N1CCOCC1	none
CCC(=O)Nc1ccc2c(c1)C(=O)N(C)[C@H]1CC[C@H](CC(=O)NCCc3ccncc3)O[C@@H]1CO2	none (no result: A3G deaminase, APOBEC3A inh, ABHD5-PLIN5 inh)
CC(C)[C@@H]1CN=C(N)N1C[C@@H]1CCCN1C[C@H](C)N1C[C@@H](Cc2ccccc2)N(CCc2ccc(Cl)c(Cl)c2)C1=N	none (no result: FN deposition inh)
CCCCCCCC[n+]1cccc(C(=O)N(CC)CC)c1	none
C=C(C(=O)c1ccccc1)C(NC(C)(C)C)c1ccccc1 (configuration not stated)	ABHD5-PLIN5 inh 42 (no result: A3G deaminase, APOBEC3A inh) | ABHD5 PLIN5 conf 65 | HNF4 split-luc 54
Clc1ccccc1CSc1ncn(-c2ccccc2)n1	none
COCCN1C(=O)N[C@@H](c2cccs2)C(C(=O)OC)=C1C	none
O=C(CSc1nnc(-c2cccnc2)n1Cc1ccco1)c1ccc2ccccc2c1	ABHD5-PLIN5 inh 65 | ABHD5 PLIN5 conf 53 | HNF4 split-luc 76
CC(=O)Nc1ccc2c(c1)CC(=O)N(C)C[C@@H](C)[C@H](CN(C)S(C)(=O)=O)O2	none (no result: A3G deaminase, APOBEC3A inh, ABHD5-PLIN5 inh)
CCOC(=O)c1c(/N=C/c2ccc(O)cc2O)sc2c1CCC2	none (no result: ABHD5-PLIN5 inh, FN deposition inh)
O=C(C[C@H]1C[C@H](C(=O)N2CCOCC2)[C@@]2(CCC3CCCC3)c3[nH]c4cc(-c5ccco5)ccc4c3CCN2C1=O)NCc1cccc(C(F)(F)F)c1	ABHD5-PLIN5 inh 23 | ABHD5 PLIN5 conf inactive | HNF4 split-luc inactive
COc1cccc(C#Cc2ccc3c(c2)[C@H]2[C@H](CCN2S(=O)(=O)c2ccc(C)cc2)[C@@H](CO)N3)c1	none (no result: A3G deaminase, APOBEC3A inh, ABHD5-PLIN5 inh)
N#C/C(=C\c1cccc(Br)c1)C(=O)N1CCCCC1	ABHD5-PLIN5 inh 24 | ABHD5 PLIN5 conf 71 | HNF4 split-luc 53
CN(C)C(=O)C[C@H]1CC[C@@H]2[C@H](COC[C@@H](O)CN2C(=O)c2ccncc2)O1	none (no result: A3G deaminase, APOBEC3A inh, ABHD5-PLIN5 inh)
Cc1cc(C)nc(SCC(=O)N/N=C/c2cccn2-c2ccc(O)cc2)n1	none (no result: FN deposition inh)
CO[C@H]1CN(C)C(=O)c2ccc(NC(=O)c3cnccn3)cc2OC[C@@H](C)N(C)C[C@H]1C	none (no result: A3G deaminase, APOBEC3A inh, ABHD5-PLIN5 inh)
CC(=O)N(C)C[C@@H]1Oc2cc(C#CCC(C)C)ccc2S(=O)(=O)N([C@@H](C)CO)C[C@H]1C	none (no result: A3G deaminase, APOBEC3A inh, ABHD5-PLIN5 inh)
Cc1ccc(S(=O)(=O)Nc2ccc3c(c2)C(=O)N([C@H](C)CO)C[C@@H](C)[C@H](CN(C)S(=O)(=O)c2ccccc2)OCCCC[C@@H](C)O3)cc1	none (no result: A3G deaminase, APOBEC3A inh, ABHD5-PLIN5 inh)
O=C(C[C@H]1C[C@H](C(=O)N2CCOCC2)[C@@]2(CCC3CCCC3)c3[nH]c4cc(-c5ccco5)ccc4c3CCN2C1=O)NCCN1CCOCC1	none (no result: FN deposition inh)
